# According to ChEMBL document CHEMBL1123585, “Differential effects of N-terminal modifications on the biological potencies of growth hormone releasing factor analogues with varying chain lengths” (1987):
# Tests used:
# [1] = biological target: T1, Growth hormone-releasing hormone receptor (Rattus norvegicus) (UniProt Q02644); test: In vitro rat pituitary cell growth hormone response was obtained; type: functional, cell-based; conditions: Pituitary gland cell
# T1 sequence (whole entry): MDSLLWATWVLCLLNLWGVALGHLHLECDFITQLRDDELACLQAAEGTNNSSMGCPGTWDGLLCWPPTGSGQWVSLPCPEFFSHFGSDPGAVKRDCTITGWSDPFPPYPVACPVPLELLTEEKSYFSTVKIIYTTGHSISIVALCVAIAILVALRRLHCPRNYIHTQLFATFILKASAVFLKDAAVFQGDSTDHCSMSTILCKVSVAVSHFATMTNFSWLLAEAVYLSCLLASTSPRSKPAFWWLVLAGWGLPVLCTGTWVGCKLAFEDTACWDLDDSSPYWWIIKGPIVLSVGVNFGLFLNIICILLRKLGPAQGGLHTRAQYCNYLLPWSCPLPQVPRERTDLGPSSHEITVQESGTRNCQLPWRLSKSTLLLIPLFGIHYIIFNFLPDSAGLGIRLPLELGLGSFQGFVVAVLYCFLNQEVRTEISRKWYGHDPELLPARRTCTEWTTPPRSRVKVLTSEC
# Rattus norvegicus [2] = test: Effect on growth hormone release(GRF) was determined in nembutal-anesthetized rat, at dose of 80 ug/100 g body weight.; type: functional, organism-based
# Summary of the method: (§1)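 Male Charles River rats (175-275 g), anesthetized with sodium pentobarbital 6 mg/100 g body weight. Six to nine per group. Peptide or saline given subcutaneously in 0.5 mL, 30 min after anesthetic. Jugular vein blood taken 15 min post-injection. Plasma GH measured by radioimmunoassay and reported as ng/mL, mean ± SEM.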
# Rattus norvegicus [3] = test: Effect on growth hormone release(GRF) was determined in nembutal-anesthetized rat, at dose of 32 ug/100 g body weight.; type: functional, organism-based; summary of the method: as §1
# [4] = biological target: T1, Growth hormone-releasing hormone receptor (Rattus norvegicus); test: Tested for the potency of growth hormone (GRF) on subcutaneous administration in anesthetized male Charles River rats; type: functional, organism-based
# Summary of the method: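 Pentobarbital-anesthetized male rats (175-275 g), six to nine per group, received two subcutaneous doses of analogue or of reference GRF(1-29)NH2, in 0.5 mL, 30 min after anesthesia. Plasma GH measured by RIA 15 min later. Potency with 95% confidence limits calculated from a four-point assay design by the Pugsley method.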
# Rattus norvegicus [5] = test: Effect on growth hormone release(GRF) was determined in nembutal-anesthetized rat, at dose of 0.5 ug/100 g body weight.; type: functional, organism-based; summary of the method: as §1
# Rattus norvegicus [6] = test: Effect on growth hormone release(GRF) was determined in nembutal-anesthetized rat, at dose of 0.2 ug/100 g body weight.; type: functional, organism-based; summary of the method: as §1
# Rattus norvegicus [7] = organism: Rattus norvegicus; test: In vitro rat pituitary cell growth hormone response to the compound was obtained; type: functional, Pituitary gland cell
# Rattus norvegicus [8] = test: Effect on growth hormone release(GRF) was determined in nembutal-anesthetized rat, at dose of 40 ug/100 g body weight.; type: functional, organism-based; summary of the method: as §1
# [9] = biological target: T1, Growth hormone-releasing hormone receptor (Rattus norvegicus); test: Effect on growth hormone release(GRF) was determined in nembutal-anesthetized rat, at dose of 100 ug/100 g body weight.; type: functional; summary of the method: as §1
# Rattus norvegicus [10] = test: Effect on growth hormone release(GRF) was determined in nembutal-anesthetized rat, at dose of 1 ug/100 g body weight.; type: functional, organism-based; summary of the method: as §1
# Rattus norvegicus [11] = test: Effect on growth hormone release(GRF) was determined in nembutal-anesthetized rat, at dose of 0.4 ug/100 g body weight.; type: functional, organism-based; summary of the method: as §1
smiles,measurement,setting,value
CC[C@H](C)[C@H](NC(=O)[C@H](C)NC(=O)[C@H](CC(=O)O)NC(=O)[C@@H](C)NC(=O)[C@@H](N)Cc1ccc(O)cc1)C(=O)N[C@@H](Cc1ccccc1)C(=O)N[C@H](C(=O)N[C@@H](CC(N)=O)C(=O)N[C@@H](CO)C(=O)N[C@@H](Cc1ccc(O)cc1)C(=O)N[C@@H](CCCN=C(N)N)C(=O)N[C@@H](CCCCN)C(=O)N[C@H](C(=O)N[C@@H](CC(C)C)C(=O)NCC(=O)N[C@@H](CCC(N)=O)C(=O)N[C@@H](CC(C)C)C(=O)N[C@@H](CO)C(=O)N[C@@H](C)C(=O)N[C@@H](CCCN=C(N)N)C(=O)N[C@@H](CCCCN)C(=O)N[C@@H](CC(C)C)C(=O)N[C@@H](CC(C)C)C(=O)N[C@@H](CCC(N)=O)C(N)=O)C(C)C)[C@@H](C)O,Potency,[1],0.004%
same,Plasma GH release,Rattus norvegicus [2],1370 ng/mL
same,Plasma GH release,Rattus norvegicus [3],499 ng/mL
same,Potency,[4],16%
CC[C@H](C)[C@H](NC(=O)[C@H](C)NC(=O)[C@H](CC(=O)O)NC(=O)[C@@H](C)NC(=O)[C@@H](N)Cc1ccc(O)cc1)C(=O)N[C@@H](Cc1ccccc1)C(=O)N[C@H](C(=O)N[C@@H](CC(N)=O)C(=O)N[C@@H](CO)C(=O)N[C@@H](Cc1ccc(O)cc1)C(=O)N[C@@H](CCCN=C(N)N)C(=O)N[C@@H](CCCCN)C(=O)N[C@H](C(=O)N[C@@H](CC(C)C)C(=O)NCC(=O)N[C@@H](CCC(N)=O)C(=O)N[C@@H](CC(C)C)C(=O)N[C@@H](CO)C(=O)N[C@@H](C)C(=O)N[C@@H](CCCN=C(N)N)C(=O)N[C@@H](CCCCN)C(=O)N[C@@H](CC(C)C)C(=O)N[C@@H](CC(C)C)C(=O)N[C@@H](CCC(N)=O)C(=O)N[C@@H](CC(=O)O)C(=O)N[C@H](C(=O)N[C@@H](CCSC)C(=O)N[C@@H](CO)C(=O)N[C@@H](CCCN=C(N)N)C(N)=O)[C@@H](C)CC)C(C)C)[C@@H](C)O,Plasma GH release,Rattus norvegicus [5],2180 ng/mL
same,Plasma GH release,Rattus norvegicus [6],1210 ng/mL
same,Potency,Rattus norvegicus [7],5340%
same,Potency,[4],4450%
CC[C@H](C)[C@H](NC(=O)[C@H](C)NC(=O)[C@H](CC(=O)O)NC(=O)[C@H](C)NC(=O)[C@@H](N)Cc1ccc(O)cc1)C(=O)N[C@@H](Cc1ccccc1)C(=O)N[C@H](C(=O)N[C@@H](CC(N)=O)C(=O)N[C@@H](CO)C(=O)N[C@@H](Cc1ccc(O)cc1)C(=O)N[C@@H](CCCN=C(N)N)C(=O)N[C@@H](CCCCN)C(=O)N[C@H](C(=O)N[C@@H](CC(C)C)C(=O)NCC(=O)N[C@@H](CCC(N)=O)C(=O)N[C@@H](CC(C)C)C(=O)N[C@@H](CO)C(=O)N[C@@H](C)C(=O)N[C@@H](CCCN=C(N)N)C(=O)N[C@@H](CCCCN)C(=O)N[C@@H](CC(C)C)C(=O)N[C@@H](CC(C)C)C(=O)N[C@@H](CCCN=C(N)N)C(N)=O)C(C)C)[C@@H](C)O,Plasma GH release,Rattus norvegicus [8],392 ng/mL
same,Potency,[4],< 1%
same,Plasma GH release,[9],406 ng/mL
CC[C@H](C)[C@H](NC(=O)[C@H](C)NC(=O)[C@H](CC(=O)O)NC(=O)[C@@H](C)N(C)C(=O)[C@@H](N)Cc1ccc(O)cc1)C(=O)N[C@@H](Cc1ccccc1)C(=O)N[C@H](C(=O)N[C@@H](CC(N)=O)C(=O)N[C@@H](CO)C(=O)N[C@@H](Cc1ccc(O)cc1)C(=O)N[C@@H](CCCN=C(N)N)C(=O)N[C@@H](CCCCN)C(=O)N[C@H](C(=O)N[C@@H](CC(C)C)C(=O)NCC(=O)N[C@@H](CCC(N)=O)C(=O)N[C@@H](CC(C)C)C(=O)N[C@@H](CO)C(=O)N[C@@H](C)C(=O)N[C@@H](CCCN=C(N)N)C(=O)N[C@@H](CCCCN)C(=O)N[C@@H](CC(C)C)C(=O)N[C@@H](CC(C)C)C(=O)N[C@@H](CCC(N)=O)C(=O)N[C@@H](CC(=O)O)C(=O)N[C@H](C(=O)N[C@@H](CCSC)C(=O)N[C@@H](CO)C(=O)N[C@@H](CCCN=C(N)N)C(N)=O)[C@@H](C)CC)C(C)C)[C@@H](C)O,Plasma GH release,Rattus norvegicus [10],1720 ng/mL
same,Plasma GH release,Rattus norvegicus [11],761 ng/mL
same,Potency,[4],1630%
